Test results taken from ChEMBL document CHEMBL3120102, “Structure-based design, synthesis and biological evaluation of novel anthra[1,2-d]imidazole-6,11-dione homologues as potential antitumor agents” (2013).

Assays:
[1] = system: HOP-92; test: Cytotoxicity against human HOP92 cells assessed as cell growth at 10 uM after 48 hrs by SRB assay; type: functional; details: HOP-92, 48 h, read-out: Activity
How it was run: (§1)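 NCI 60-cell-line screen, first stage: compound at a single dose of […] (unit as printed) for 48 h. Cellular protein was measured by sulforhodamine B colorimetry. Growth was determined using a time-zero cell control and plates not exposed to drug.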

[2] = system: SNB-75; test: Cytotoxicity against human SNB75 cells assessed as cell growth at 10 uM after 48 hrs by SRB assay; type: functional; details: SNB-75, 48 h, read-out: Activity
How it was run: (§2)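 First stage of the NCI 60 human tumour cell line screen, with each compound tested at a single dose of 10. Cellular protein measured by sulforhodamine B colorimetry after 48 h drug exposure. Growth is calculated against a time-zero cell control and against plates not exposed to drug.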

[3] = system: SK-MEL-5; test: Cytotoxicity against human SK-MEL-5 cells assessed as cell growth at 10 uM after 48 hrs by SRB assay; type: functional; details: SK-MEL-5, 48 h, read-out: Activity
How it was run: (§3)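 First stage of the NCI 60 human tumour cell line screen: a single dose is tested against every line. Cell growth is read as cellular protein by sulforhodamine B colorimetry after 48 h of drug exposure, with reference to a time-zero control and to untreated plates.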

[4] = system: MDA-MB-435; test: Cytotoxicity against human MDA-MB-435 cells assessed as cell growth at 10 uM after 48 hrs by SRB assay; type: functional; details: MDA-MB-435, 48 h, read-out: Activity; how it was run: as §3
[5] = system: HCT-15; test: Cytotoxicity against human HCT15 cells assessed as cell growth at 10 uM after 48 hrs by SRB assay; type: functional; details: HCT-15, 48 h, read-out: Activity
[6] = system: COLO 205; test: Cytotoxicity against human COLO205 cells assessed as cell growth at 10 uM after 48 hrs by SRB assay; type: functional; details: COLO 205, 48 h, read-out: Activity
[7] = system: SK-MEL-28; test: Cytotoxicity against human SK-MEL-28 cells assessed as cell growth at 10 uM after 48 hrs by SRB assay; type: functional; details: SK-MEL-28, 48 h, read-out: Activity; how it was run: as §3
[8] = system: LOX IMVI; test: Cytotoxicity against human LOXIMVI cells assessed as cell growth at 10 uM after 48 hrs by SRB assay; type: functional; details: read-out: Activity; how it was run: as §1
[9] = Cytotoxicity against human UACC257 cells assessed as cell growth at 10 uM after 48 hrs by SRB assay; type: functional; details: UACC-257, 48 h, read-out: Activity; how it was run: as §2
[10] = Cytotoxicity against human H1299 cells assessed as cell viability at 1 uM after 48 hrs by MTT assay; type: functional; details: NCI-H1299, 48 h, read-out: Activity
How it was run: (§4)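 About 2×10³ H1299 cells per well were grown for 24 h at 37 °C in 5% CO2. Compound was dissolved in DMSO immediately before use, diluted in complete medium and left on cells for 48 h. MTT was then added for 4 h at 37 °C, followed by SDS/DMF lysis buffer for 16 h at 37 °C. Absorbance was read at 550 nm.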

[11] = Cytotoxicity against human H1299 cells assessed as cell viability at 10 uM after 48 hrs by MTT assay; type: functional; details: NCI-H1299, 48 h, read-out: Activity; how it was run: as §4
[12] = system: HL-60(TB); test: Cytotoxicity against human HL-60(TB) cells assessed as cell growth at 10 uM after 48 hrs by SRB assay; type: functional; details: HL-60, 48 h, read-out: Activity
How it was run: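 NCI 60-cell panel first-stage screen at a single dose in the HL-60(TB) leukemia line. Cellular protein was measured by sulforhodamine B colorimetry after 48 h of drug exposure. Growth was referenced to a time-zero cell control and to plates not exposed to drug.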

[13] = system: U-251; test: Cytotoxicity against human U251 cells assessed as cell growth at 10 uM after 48 hrs by SRB assay; type: functional; details: U-251, 48 h, read-out: Activity; how it was run: as §2
[14] = system: ACHN; test: Cytotoxicity against human ACHN cells assessed as cell growth at 10 uM after 48 hrs by SRB assay; type: functional; details: read-out: Activity
[15] = system: A549; test: Cytotoxicity against human A549 cells assessed as cell growth at 10 uM after 48 hrs by SRB assay; type: functional; details: A549, 48 h, read-out: Activity
[16] = system: RPMI-8226; test: Cytotoxicity against human RPMI8226 cells assessed as cell growth at 10 uM after 48 hrs by SRB assay; type: functional; details: RPMI-8226, 48 h, read-out: Activity; how it was run: as §3
[17] = target: Telomerase reverse transcriptase (Homo sapiens) (UniProt O14746); test: Inhibition of human tert transcriptional activity assessed as SEAP activity at 10 uM after 24 hrs by SEAP reporter assay; parameters: scale not given: the % may be the effect or the level left
How it was run: (§5)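 Reporter assay for hTERT transcriptional activity using secreted alkaline phosphatase. About 2 × 10³ cells per well were grown for 24 h at 37 °C, then given fresh medium. Buffer was added to the medium: 2 M diethanolamine, 1 mM MgCl2 and 20 mM L-homoarginine. p-Nitrophenyl phosphate was added to 12 mM final. The rate of absorbance increase was read at 405 nm.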

[18] = system: NCI-H226; test: Cytotoxicity against human NCI-H226 cells assessed as growth inhibition after 48 hrs by SRB assay; type: functional
How it was run: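 NCI 60-cell-line screen, five-dose stage: each cell line exposed for 48 h to five concentrations spanning five log steps; cellular protein measured by sulforhodamine B colorimetry. A time-zero cell control and plates without drug are used to derive GI50, TGI and LC50 from log-concentration dose-response curves.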

[19] = system: T47D; test: Cytotoxicity against human T47D cells assessed as cell growth at 10 uM after 48 hrs by SRB assay; type: functional; details: read-out: Activity; how it was run: as §2
[20] = system: SF-268; test: Cytotoxicity against human SF268 cells assessed as cell growth at 10 uM after 48 hrs by SRB assay; type: functional; details: SF-268, 48 h, read-out: Activity; how it was run: as §3
[21] = system: BT-549; test: Cytotoxicity against human BT549 cells assessed as cell growth at 10 uM after 48 hrs by SRB assay; type: functional; details: BT-549, 48 h, read-out: Activity; how it was run: as §1
[22] = system: SW-620; test: Cytotoxicity against human SW620 cells assessed as cell growth at 10 uM after 48 hrs by SRB assay; type: functional; details: SW-620, 48 h, read-out: Activity; how it was run: as §2
[23] = system: HL-60(TB); test: Cytotoxicity against human HL-60(TB) cells assessed as growth inhibition after 48 hrs by SRB assay; type: functional; details: for GI50 / LC50 / TGI: HL-60, 48 h
How it was run: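 NCI 60-cell panel five-concentration stage (0.01, 0.1, 1, 10, 100) in HL-60(TB). Cellular protein was measured by sulforhodamine B colorimetry after 48 h of exposure. A time-zero cell control and untreated plates allowed calculation of GI50, TGI and LC50. These were read from log10 concentration dose-response curves.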

[24] = Cytotoxicity against human H1299 cells assessed as cell viability at 100 uM after 48 hrs by MTT assay; type: functional; details: NCI-H1299, 48 h, read-out: Activity; how it was run: as §4
[25] = target: Telomerase reverse transcriptase (Homo sapiens) (UniProt O14746); test: Inhibition of human tert transcriptional activity assessed as SEAP activity at 1 uM after 24 hrs by SEAP reporter assay; parameters: scale not given: the % may be the effect or the level left; how it was run: as §5
[26] = system: NCI-H322M; test: Cytotoxicity against human NCI-H322M cells assessed as cell growth at 10 uM after 48 hrs by SRB assay; type: functional; details: read-out: Activity; how it was run: as §3

Sequence of Telomerase reverse transcriptase (Homo sapiens) (O14746 whole entry): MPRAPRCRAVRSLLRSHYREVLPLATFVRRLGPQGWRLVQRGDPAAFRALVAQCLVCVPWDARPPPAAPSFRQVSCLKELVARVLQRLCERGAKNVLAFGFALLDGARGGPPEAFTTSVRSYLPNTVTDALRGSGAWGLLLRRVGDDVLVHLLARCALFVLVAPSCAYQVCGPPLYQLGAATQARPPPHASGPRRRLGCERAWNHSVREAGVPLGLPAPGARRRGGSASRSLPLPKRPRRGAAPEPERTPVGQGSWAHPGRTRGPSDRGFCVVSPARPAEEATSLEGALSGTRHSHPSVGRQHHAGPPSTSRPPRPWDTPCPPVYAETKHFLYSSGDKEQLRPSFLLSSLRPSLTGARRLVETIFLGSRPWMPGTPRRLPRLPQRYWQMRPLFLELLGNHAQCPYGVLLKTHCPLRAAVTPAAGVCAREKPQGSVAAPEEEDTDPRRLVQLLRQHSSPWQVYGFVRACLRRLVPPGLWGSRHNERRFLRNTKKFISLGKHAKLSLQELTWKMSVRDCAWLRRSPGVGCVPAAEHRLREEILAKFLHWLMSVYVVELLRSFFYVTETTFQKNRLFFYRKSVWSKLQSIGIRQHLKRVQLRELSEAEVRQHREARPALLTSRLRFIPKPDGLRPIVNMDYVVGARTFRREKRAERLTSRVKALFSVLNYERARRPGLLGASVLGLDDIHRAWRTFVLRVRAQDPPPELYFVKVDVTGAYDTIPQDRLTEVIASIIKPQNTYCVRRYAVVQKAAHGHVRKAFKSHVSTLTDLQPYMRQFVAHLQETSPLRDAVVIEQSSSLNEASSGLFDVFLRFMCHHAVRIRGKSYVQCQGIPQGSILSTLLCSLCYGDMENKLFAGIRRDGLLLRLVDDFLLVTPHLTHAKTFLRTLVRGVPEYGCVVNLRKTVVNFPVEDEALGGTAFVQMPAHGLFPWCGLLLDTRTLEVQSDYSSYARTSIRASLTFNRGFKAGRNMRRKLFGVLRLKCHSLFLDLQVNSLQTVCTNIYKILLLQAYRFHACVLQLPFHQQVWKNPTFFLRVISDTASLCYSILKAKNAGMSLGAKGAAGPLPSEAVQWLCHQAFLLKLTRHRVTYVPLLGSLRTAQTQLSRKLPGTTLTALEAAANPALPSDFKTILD

## CCCSc1nc2ccc3c(c2[nH]1)C(=O)c1ccccc1C3=O
[1]
  growth at 10 µM: 17.2%
[2]
  growth at 10 µM: -9.55%
[3]
  growth at 10 µM: 78.5%
[4]
  growth at 10 µM: 77.4%
[5]
  growth at 10 µM: 67.7%
[6]
  growth at 10 µM: 103%
[7]
  growth at 10 µM: 92.6%
[8]
  growth at 10 µM: 62.6%
[9]
  growth at 10 µM: 86.3%
[10]
  viability at 1 µM: 91%
[11]
  viability at 10 µM: 78%
[12]
  growth at 10 µM: 74.2%
[13]
  growth at 10 µM: 63%
[14]
  growth at 10 µM: 27.2%
[15]
  growth at 10 µM: 59.1%
[16]
  growth at 10 µM: 71.8%
[17]
  Activity: 94%
[18]
  growth inhibition (GI): Dose-dependent effect
[18]; NCI-H226, 48 h
  GI50: 4.37 µM
  LC50: > 100 µM
  TGI: > 100 µM
[19]
  growth at 10 µM: 53.7%
[20]
  growth at 10 µM: 47.8%
[21]
  growth at 10 µM: 76%
[22]
  growth at 10 µM: 104%
[23]
  growth inhibition (GI): Dose-dependent effect
  GI50: 68.4 µM
  LC50: > 100 µM
  TGI: > 100 µM
[24]
  viability at 100 µM: 12%
[25]
  Activity: 103%
[26]
  growth at 10 µM: 76%

## O=C1c2ccccc2C(=O)c2c1ccc1nc(SCCN3CCCC3)[nH]c21
[1]
  growth at 10 µM: 35.2%
[2]
  growth at 10 µM: 81.8%
[3]
  growth at 10 µM: 78.5%
[4]
  growth at 10 µM: 66.5%
[5]
  growth at 10 µM: 40.4%
[6]
  growth at 10 µM: 17.1%
[7]
  growth at 10 µM: 100%
[8]
  growth at 10 µM: 11.9%
[9]
  growth at 10 µM: 92.8%
[10]
  viability at 1 µM: 90%
[11]
  viability at 10 µM: 89%
[12]
  growth at 10 µM: 37.4%
[13]
  growth at 10 µM: 69.1%
[14]
  growth at 10 µM: 34.6%
[15]
  growth at 10 µM: 35.5%
[16]
  growth at 10 µM: -60.2%
[17]
  Activity: 98%
[18]
  growth inhibition (GI): Dose-dependent effect
[18]; NCI-H226, 48 h
  TGI: 36.6 µM
[19]
  growth at 10 µM: 83.1%
[20]
  growth at 10 µM: 42%
[21]
  growth at 10 µM: 78.6%
[22]
  growth at 10 µM: 22.8%
[23]
  growth inhibition (GI): Dose-dependent effect
  GI50: 1.13 µM
  LC50: 57.6 µM
  TGI: 11.9 µM
[24]
  viability at 100 µM: 21%
[25]
  Activity: 102%
[26]
  growth at 10 µM: 73.2%

## O=C1c2ccccc2C(=O)c2c1ccc1[nH]c(=S)[nH]c21
[1]
  growth at 10 µM: 65.5%
[2]
  growth at 10 µM: 101%
[3]
  growth at 10 µM: 86.7%
[4]
  growth at 10 µM: 114%
[5]
  growth at 10 µM: 83.8%
[6]
  growth at 10 µM: 104%
[7]
  growth at 10 µM: 118%
[8]
  growth at 10 µM: 84%
[9]
  growth at 10 µM: 105%
[10]
  viability at 1 µM: 101%
[11]
  viability at 10 µM: 99%
[12]
  growth at 10 µM: 97.6%
[13]
  growth at 10 µM: 88.8%
[14]
  growth at 10 µM: 96.2%
[15]
  growth at 10 µM: 118%
[16]
  growth at 10 µM: 101%
[17]
  Activity: 100%
[19]
  growth at 10 µM: 81.9%
[20]
  growth at 10 µM: 90.3%
[21]
  growth at 10 µM: 114%
[22]
  growth at 10 µM: 97.6%
[24]
  viability at 100 µM: 54%
[25]
  Activity: 97%
[26]
  growth at 10 µM: 96.3%

## O=C1c2ccccc2C(=O)c2c1ccc1nc3n(c21)CCS3
[1]
  growth at 10 µM: 88.7%
[2]
  growth at 10 µM: 95.6%
[3]
  growth at 10 µM: 65.9%
[4]
  growth at 10 µM: 83.1%
[5]
  growth at 10 µM: 57.1%
[6]
  growth at 10 µM: 95.2%
[7]
  growth at 10 µM: 109%
[8]
  growth at 10 µM: 65.9%
[9]
  growth at 10 µM: 80.6%
[10]
  viability at 1 µM: 115%
[11]
  viability at 10 µM: 128%
[12]
  growth at 10 µM: 78.8%
[13]
  growth at 10 µM: 72.5%
[14]
  growth at 10 µM: 59.4%
[15]
  growth at 10 µM: 81.2%
[16]
  growth at 10 µM: 71.7%
[17]
  Activity: 53%
[19]
  growth at 10 µM: 73.1%
[20]
  growth at 10 µM: 56.1%
[21]
  growth at 10 µM: 87.9%
[22]
  growth at 10 µM: 69.3%
[24]
  viability at 100 µM: 99%
[25]
  Activity: 107%
[26]
  growth at 10 µM: 72.1%
